Source: PubChem BioAssay
Rev-erbA mod: modulates human Rev-erb alpha binding to DNA; P20393; actives 0.79% (n = 370,000); activity, % at 10 µM; Rev-erbα–FITC-DNA binding, fluorescence polarization, 90 min;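 active means activity above about 14%, limit read from the data; passing the limit was not always enough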;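 further: 0% = DMSO wells with 35 nM protein and 100% = DMSO wells with 750 nM protein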
NR2E3 ag-1: human photoreceptor-specific nuclear receptor agonism; Q9Y5X4; CHO-S Gal4-NCOR/VP16-NR2E3 two-hybrid, luciferase; inhibition of corepressor binding, % at 3.98 µM; actives 0.35% (n = 360,000);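 active means inhibition above the mean of all tested compounds plus 3 SD, cut at about 70% in these data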;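 further: 0% = DMSO with NR2E3 transfected cells and 100% = cells lacking NR2E3 construct; higher means lower luciferase signal from less NR2E3 corepressor binding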
Target sequence (Q9Y5X4 whole entry, looked up, the tested form may be a part): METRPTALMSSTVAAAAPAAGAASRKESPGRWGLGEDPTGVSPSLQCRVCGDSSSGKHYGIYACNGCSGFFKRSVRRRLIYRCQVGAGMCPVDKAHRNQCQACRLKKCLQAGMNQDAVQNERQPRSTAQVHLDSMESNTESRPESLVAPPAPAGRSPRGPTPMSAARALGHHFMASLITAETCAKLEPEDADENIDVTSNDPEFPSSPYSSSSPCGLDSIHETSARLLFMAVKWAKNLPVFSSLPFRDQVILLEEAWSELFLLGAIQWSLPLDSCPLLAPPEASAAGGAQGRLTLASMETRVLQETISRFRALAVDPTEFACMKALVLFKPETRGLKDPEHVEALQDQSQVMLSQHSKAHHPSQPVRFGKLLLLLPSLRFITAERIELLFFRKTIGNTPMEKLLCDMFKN
PG9 binder: small molecules binding HIV-1 gp120 antibody PG9. TR-FRET gp120-PG9 antibody binding. AID 624416. inhibition, % at 6.7 µM. actives 0.43% (n = 360,000); in the data active means inhibition above about 8.5%
NR2E3 ag-2: NR2E3 (human) agonism; GST-NR2E3/biotin-RetCOR TR-FRET, 1536-well; inhibition of corepressor binding, % at 4.78 µM; actives 0.12% (n = 320,000);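 active means percent inhibition above the cutoff of mean plus 3 SD of all tested compounds, set per screening campaign, cut at about 20% in these data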;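 further: 0% = DMSO wells and 100% = biotin wells as full block of FRET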
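Material: NR2E3–RetCOR corepressor complex / Amount: 1.35 nM GST-NR2E3 / Medium: Tris pH 7.5 / Compound: single nominal compound dose of 4.8 µM / Incubation: 5 h at 4 °C / Technique: TR-FRET, Eu(K)-anti-GST donor, streptavidin-D2 acceptor, ex 340, em 617/671 nm / Read-out basis: percent loss of FRET ratio relative to control wells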
PG9 bind confirm: PG9 antibody binding, confirmed. inhibition, % at 6.7 µM. TR-FRET PG9 antibody binding, biochemical. actives 90% (n = 1,500). AID 651571. shares compounds with PG9 binder; in the data active means inhibition above about 9%
PGV04 counter: counter-screen for PG9 binders: binding control antibody PGV04. shares compounds with PG9 binder. TR-FRET PGV04 antibody-gp120 binding, biochemical. inhibition, % at 6.7 µM. actives 95% (n = 1,500). AID 651604; in the data active means inhibition above about 9.5%
PG9 binder DR: PG9 antibody binding, dose response | shares compounds with PG9 binder | TR-FRET PG9 antibody-gp120 binding inhibition | 95 tested, under 10 active | AID 651848 | IC50, µM; in the data active means IC50 below about 10 µM
PGV04 DR counter: counter-screen for PG9 binders: binding to control antibody PGV04; TR-FRET binding to control antibody PGV04; IC50, µM; AID 651937; actives 20% (n = 95); shares compounds with PG9 binder
PG126 DR counter: PG126 binding, dose response counter-screen. IC50, µM. AID 651939. TR-FRET binding to antibody PG126, counterscreen. shares compounds with PG9 binder. actives 20% (n = 95)
Numbers without * were called inactive; i = inactive; x = not tested or not shown. Only some compounds are listed: those with a hit (about 1.4% of all), similar ones and a draw of the others. Unless noted, no stated cut-off is given here; in the data, active means IC50 below about 9 µM; inactive means the rest.

SMILES | Rev-erbA mod | NR2E3 ag-1 | PG9 binder | NR2E3 ag-2 | PG9 bind confirm | PGV04 counter | others
O=c1cc(-c2ccccc2)oc2cc(O)ccc12 | 2 | -92 | 2 | x | x | x
CSc1nc(-c2ccccc2)cc(C)c1C#N | 4 | -16 | 0 | 2 | x | x
COc1ccccc1OCC(=O)NNC(=O)C1CCN(c2ncnc3sc(C)c(C)c23)CC1 | 2 | -21 | 0 | 0 | x | x
CC(=O)c1ccc2c3c(cccc13)C(=O)N(CCc1ccccc1)C2=O | 4 | -81 | -3 | 5 | x | x
COc1ccc(-n2ncc3c(=O)n(CC(=O)Nc4ccc5c(c4)OCCO5)cnc32)cc1 | 22 | 5 | 12* | 4 | 19* | 23*
Cc1onc(-c2ccccc2)c1C(=O)N[C@H]1C(=O)N2[C@@H]1SC(C)(C)[C@@H]2C(=O)O | 8 | x | x | x | x | x
O=C(c1ccc2ccccc2c1)c1cccc(F)c1C(=O)O | -5 | -24 | 13* | x | 12* | 17*
O=C(CCc1ccccc1)N[C@H]1[C@H](OCc2ccccc2)CCC[C@@]12C(=O)N(Cc1ccccc1)c1ccccc12 | 3 | x | x | x | x | x
CCCCOc1ccc(C2C(C(=O)c3ccc(C)o3)=C(O)C(=O)N2CC2CCCO2)cc1 (stereo unspecified) | 3 | -1 | 26* | 8 | 25* | 30*
COc1ccc(C(=O)NCCN(C)C)c2nc3ccccc3cc12 | 8 | -15 | 23* | x | 20* | 18* | PG9 binder DR=>67;PGV04 DR counter=>67;PG126 DR counter=>67
CCOC(=O)Cn1c(=NC(=O)CC)sc2c(C)cc(C)cc21 | 2 | 2 | 11* | -5 | 15* | 23*
O=S(=O)(c1ccc(F)c(F)c1F)N1CCN(c2ncnc3sccc23)CC1 | 0 | 22 | 11* | x | 8 | 16*
COc1ccc(Cn2c(=O)[nH]c3cc(C(=O)NCc4ccc5c(c4)OCO5)ccc3c2=O)cc1 | x | 3 | 9.1* | 4 | 14* | 18*
CCOc1ccc(-n2c(COc3ccc(C)cc3)nnc2SCC(=O)c2ccc3ccccc3c2)cc1 | 10 | x | x | x | x | x
COc1cccc(OC)c1C(=O)Nc1ccc(C(=O)NCc2ccccc2)cc1 | -4 | -6 | 9.6* | 3 | 12* | 17*
CC1(C)OC(=O)C(OCC2CC2)=C1c1ccc(S(C)(=O)=O)cc1 | -4 | x | x | x | x | x
CC(=O)/C(=N/Nc1ccccc1)N1CCOCC1 | -5 | 2 | -3 | -2 | x | x
Cc1cc(C(C#N)c2ccc(Cl)cc2)c(Cl)cc1NC(=O)c1cc(I)cc(I)c1O (stereo unspecified) | 9 | 101* | -2 | 0 | x | x
Cc1cc(C)cc(N(CC(=O)NC2CCC(C)CC2)S(=O)(=O)c2ccc(Cl)s2)c1 (stereo unspecified) | -5 | x | x | x | x | x
CS(=O)(=O)c1ccc(C(=O)Nc2ccc(N3CCCCC3)cc2)c(Cl)c1 | 8 | -3 | -3 | -2 | x | x
CCc1nnc(NC(=O)CSc2nnc(-c3ccccc3O)n2-c2ccc(C)cc2)s1 | 8 | -5 | 11* | 1 | 14* | 22*
CN(C)c1ncnc2c1ncn2[C@H]1CN(Cc2ccncc2)C[C@@H](CO)O1 | -2 | -46 | 1 | x | x | x
Cc1ccc(NC(=O)COC(=O)c2cc(Cl)ccc2Cl)c(Br)c1 | 4 | -10 | 22* | 9 | 31* | 40*
COC(=O)[C@H](C(C)C)N(Cc1cn(Cc2ccccc2)nn1)S(=O)(=O)c1ccc(F)cc1Br | 4 | x | x | x | x | x
O=C(Cc1ccc(S(=O)(=O)N2CCCC2)s1)N1CCN(c2ccccc2)CC1 | -2 | 3 | -2 | 2 | x | x
SMILES | Rev-erbA mod | NR2E3 ag-1 | PG9 binder | NR2E3 ag-2 | PG9 bind confirm | PGV04 counter | others
CO/N=C(/C(=O)N[C@H]1C(=O)N2C(C(=O)O)=C(CSc3nnnn3C)CSC12)c1csc(N)n1 (stereo partly specified) | 10 | x | x | x | x | x
CCOC(=O)[C@]12CCCC=C1N(CCCOC)C(=O)[C@@H]2CC(=O)N1CCSCC1 | 1 | x | x | x | x | x
Cc1cc(C)cc(OC[C@@H](O)CN2CCC(C(O)(c3ccccc3)c3ccccc3)CC2)c1 | -2 | x | x | x | x | x
Cc1ccc(Cn2nnc3c2-c2cc(F)ccc2S(=O)(=O)N(C(C)(C)C)C3)cc1 | 4 | x | x | x | x | x
CCCCc1nc2sc3c(SCC(=O)NCc4ccco4)ncnc3c2c2c1CCC2 | 6 | -8 | 84* | 7 | 87* | 82* | PG9 binder DR=3.3*;PGV04 DR counter=1.5*;PG126 DR counter=1.7*
CCc1c(C)nc2c(Br)cccc2c1SCCC#N | 13 | -28 | 9.6* | 1 | 13* | 19*
Cc1cc(N2C(=O)C(O)=C(C(=O)c3ccc(C)o3)C2c2cccs2)no1 (stereo unspecified) | 2 | 35 | 9.6* | 18 | 17* | 25*
COc1ccc(-c2cc(-c3n[nH]c(=S)n3-c3cccc4ccccc34)[nH]n2)cc1 | -6 | 42 | -1 | 4 | x | x
Cc1nn(CCc2nn[nH]n2)c2nc(C(F)(F)F)cc(C(F)(F)F)c12 | 4 | -14 | 1 | 4 | x | x
COc1ccc(N=Cc2c(O)c3ccccc3oc2=O)cc1 | 3 | -31 | 32* | -1 | 27* | 39*
CCCCOC(=O)CCN1C(=O)/C(=C/c2ccccc2)SC1=S | -1 | x | x | x | x | x
O=C(Nc1ccc2c(c1)OCO2)C1CCN(c2ccc(S(=O)(=O)N3CCOCC3)cc2)CC1 | 0 | -4 | 16* | 0 | 27* | 25* | PG9 binder DR=>67;PGV04 DR counter=i;PG126 DR counter=i
COc1ccccc1-c1n[nH]c(=S)o1 | -6 | -7 | 18* | 5 | 13* | 24*
Cc1ccc(-n2nc3c(=S)[nH]nc(C)c3c2C)cc1 | 2 | 5 | 45* | 17 | 28* | 25* | PG9 binder DR=>67;PGV04 DR counter=i;PG126 DR counter=i
O=C(Cn1nnc(-c2ccccc2Cl)n1)NCc1ccc2c(c1)OCO2 | 0 | 1 | 10* | 16 | 11* | 14*
CCCCC1=CC2=C(c3ccco3)C(=O)C(C)(OC(=O)c3ccc(OC)cc3)C(=O)C2=CN1Cc1ccccc1 (stereo unspecified) | -5 | -16 | 24* | 14 | 28* | 33*
Cc1ccc(NC(=O)CNC(=O)c2ccc(Oc3ccccc3)cc2)nc1 | 0 | -5 | 3 | 1 | x | x
